Results reported in ChEMBL document CHEMBL4765235, “Discovery of N-[Bis(4-methoxyphenyl)methyl]-4-hydroxy-2-(pyridazin-3-yl)pyrimidine-5-carboxamide (MK-8617), an Orally Active Pan-Inhibitor of Hypoxia-Inducible Factor Prolyl Hydroxylase 1-3 (HIF PHD1-3) for the Treatment of Anemia” (J Med Chem, 2016).

How the values were obtained:
[1] = Volume of distribution at steady state in dog at 1 mg/kg, po or 0.5 mg/kg, iv; type: ADME, organism-based, Canis lupus familiaris; settings: in vivo, read-out: Vdss
Outline: (§1)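 Dog and rhesus monkey dosed 1 mg/kg po and 0.5 mg/kg iv. The iv vehicle was PEG200:12%HPCD:water (30:12:58 v/v/v); the po vehicle was Imwitor:Tween (1:1 w/w). Clearance was measured in plasma. Protein binding was measured in 100% serum.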

[2] = Metabolic stability in human liver microsomes assessed as metabolic turnover at 10 uM measured after 60 mins in presence of NADPH; type: ADME, Microsome; settings: read-out: Drug metabolism
[3] = Plasma clearance in rat at 2 mg/kg, po or 1 mg/kg, iv; type: ADME, organism-based
Cytochrome P450 2C19 = Cytochrome P450 2C19 (Homo sapiens, UniProt P33261); test: Inhibition of CYP2C19 (unknown origin); type: ADME
[4] = Drug metabolism in fasted bile-duct cannulated Sprague-Dawley rat bile assessed as oxidation of parent compound causing metabolite formation at 5 mg/kg, po using [3H]-labeled compound measured after 48 hrs; type: ADME, organism-based; settings: in vivo
[5] = Drug recovery in fasted bile-duct cannulated Sprague-Dawley rat bile assessed as metabolically unchanged parent compound at 5 mg/kg, po using [3H]-labeled compound measured after 48 hrs; type: ADME, organism-based; settings: in vivo
[6] = Cmax in Sprague-Dawley rat at 1.5 mg/kg, po administered as single dose measured at 6 hrs; type: ADME, organism-based; set-up: route oral, time 6 hrs, dose 1.5 mg/kg; settings: in vivo
[7] = Cmax in rhesus monkey at 1 mg/kg, po or 0.5 mg/kg, iv; type: ADME, organism-based, Macaca mulatta; set-up: dose 1 mg/kg; settings: in vivo
Outline: (§2)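 Single-dose PK at 1 mg/kg po and 0.5 mg/kg iv. Mouse clearance is from blood; dog and rhesus clearance is from plasma. Mouse vehicle, both routes: DMSO:PEG400:water (5:40:55, v/v/v). Dog and monkey iv vehicle: PEG200:12%HPCD:water (30:12:58 v/v/v). Dog and monkey po vehicle: Imwitor:Tween (1:1 w/w).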

[8] = Toxicity in Sprague-Dawley rat assessed as change in hemoglobin levels at 1.5 mg/kg, po QD administered for 4 weeks and measured post last dose; type: organism-based; settings: in vivo, 672 h
Prolyl hydroxylase EGLN2 = Prolyl hydroxylase EGLN2 (Homo sapiens, UniProt Q96KS0); test: Inhibition of FLAG-tagged full-length HIF-PHD1 (unknown origin) expressed in baculovirus infected Sf9 cells using 2-oxoglutarate and HIF1alpha biotinyl-DLDLEMLAPYIPMDDDFQL as peptide substrates preincubated for 30 mins followed by substrate addition and measured after 2 hrs by LANCE assay
[9] = Blood clearance in C57BL/6J mouse at 1 mg/kg, po or 0.5 mg/kg, iv; type: ADME, organism-based; settings: whole blood; outline: as §2
[10] = target: Hypoxia-inducible factor 1-alpha inhibitor (Homo sapiens) (UniProt Q9NWT6); test: Inhibition of FIH (unknown origin) using 2-oxoglutarate and biotinyl-SMDESGLPQLTSYDAEVNAPIQGSRNLLQGEELLR CAD peptide as substrate preincubated for 10 mins followed by substrate addition and measured after 1 hr by RapidFire Mass spectrometry
[11] = Protein binding in dog plasma assessed as unbound fraction at 1 mg/kg, po or 0.5 mg/kg, iv; type: ADME, organism-based, Canis lupus familiaris; settings: read-out: PPB
[12] = Volume of distribution at steady state in rat at 2 mg/kg, po or 1 mg/kg, iv; type: ADME, organism-based; settings: in vivo, read-out: Vdss
Cytochrome P450 2B6 = target: T1, Cytochrome P450 2B6 (Homo sapiens, UniProt P20813); test: Inhibition of CYP2B6 (unknown origin); type: ADME
T1 sequence (P20813 whole entry): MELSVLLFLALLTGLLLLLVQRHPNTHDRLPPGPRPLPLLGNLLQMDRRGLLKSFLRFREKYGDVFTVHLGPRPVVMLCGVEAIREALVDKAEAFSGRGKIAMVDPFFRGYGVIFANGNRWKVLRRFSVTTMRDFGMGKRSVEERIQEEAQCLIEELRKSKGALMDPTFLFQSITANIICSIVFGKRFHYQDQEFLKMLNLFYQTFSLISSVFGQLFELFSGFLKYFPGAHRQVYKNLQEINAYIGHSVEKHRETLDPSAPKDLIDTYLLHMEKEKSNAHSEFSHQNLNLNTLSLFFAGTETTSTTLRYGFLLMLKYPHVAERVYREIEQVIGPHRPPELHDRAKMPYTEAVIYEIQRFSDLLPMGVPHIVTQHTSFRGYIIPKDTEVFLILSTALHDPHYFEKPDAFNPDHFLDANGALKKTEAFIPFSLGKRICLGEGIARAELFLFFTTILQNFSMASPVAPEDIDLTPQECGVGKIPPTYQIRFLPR

[13] = Oral bioavailability in rhesus monkey at 1 mg/kg; type: ADME, organism-based, Macaca mulatta; settings: in vivo; outline: as §1
[14] = Volume of distribution at steady state in rhesus monkey at 1 mg/kg, po or 0.5 mg/kg, iv; type: ADME, organism-based, Macaca mulatta; settings: in vivo, read-out: Vdss; outline: as §1
Prolyl hydroxylase EGLN3 = Prolyl hydroxylase EGLN3 (Homo sapiens, UniProt Q9H6Z9); test: Inhibition of FLAG-tagged full-length HIF-PHD3 (unknown origin) expressed in baculovirus infected Sf9 cells using 2-oxoglutarate and HIF1alpha biotinyl-DLDLEMLAPYIPMDDDFQL as peptide substrates preincubated for 30 mins followed by substrate addition and measured after 2 hrs by LANCE assay
[15] = Oral bioavailability in C57BL/6J mouse at 1 mg/kg; type: ADME, organism-based; settings: in vivo
Outline: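 C57BL/6J mice dosed 1 mg/kg po and 0.5 mg/kg iv, both in DMSO:PEG400:water (5:40:55, v/v/v).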

Cytochrome P450 3A4 = Cytochrome P450 3A4 (Homo sapiens, UniProt P08684); test: Inhibition of CYP3A4 (unknown origin); type: ADME
[16] = Protein binding in rat plasma assessed as unbound fraction at 2 mg/kg, po or 1 mg/kg, iv; type: ADME, organism-based; settings: read-out: PPB
[17] = In vivo inhibition of HIF-PHD2 in C57BL/6 mouse assessed as serum erythropoietin level at 5 mg/kg, iv measured after 4 hrs; type: functional
Outline: (§3)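 Mouse pharmacodynamic EPO assay (MoPED). Compound dosed iv; serum EPO measured 4 hr after dosing and reported in pg/mL. Minimum effective dose is the lowest dose giving EPO elevation.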

[18] = Toxicity in Sprague-Dawley rat assessed as change in hemoglobin levels at 15 mg/kg, po QD administered for 4 weeks and measured post last dose; type: organism-based; settings: in vivo, 672 h
[19] = Metabolic stability in rat liver microsomes assessed as metabolic turnover at 10 uM measured after 60 mins in presence of NADPH; type: ADME, Microsome; settings: read-out: Drug metabolism
Outline: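 Tritiated compound incubated with rat or monkey liver microsomes supplemented with NADPH; metabolic turnover monitored.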

[20] = In vivo inhibition of HIF-PHD2 in C57BL/6 mouse assessed as serum erythropoietin level at 50 mg/kg, iv measured after 4 hrs; type: functional; outline: as §3
[21] = Half life in rhesus monkey at 1 mg/kg, po or 0.5 mg/kg, iv; type: ADME, organism-based, Macaca mulatta; settings: in vivo; outline: as §2
[22] = Metabolic stability in dog liver microsomes assessed as metabolic turnover at 10 uM measured after 60 mins in presence of NADPH; type: ADME, Canis lupus familiaris, Microsome; settings: read-out: Drug metabolism
Outline: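 Tritiated compound incubated with liver microsomes with NADPH added; metabolic turnover monitored.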

[23] = Drug recovery in fasted bile-duct cannulated Sprague-Dawley rat feces at 5 mg/kg, po using [3H]-labeled compound measured after 48 hrs; type: ADME, organism-based; settings: in vivo
[24] = Half life in dog at 1 mg/kg, po or 0.5 mg/kg, iv; type: ADME, organism-based, Canis lupus familiaris; settings: in vivo; outline: as §2

Cytochrome P450 3A4, sequence (P08684 whole entry): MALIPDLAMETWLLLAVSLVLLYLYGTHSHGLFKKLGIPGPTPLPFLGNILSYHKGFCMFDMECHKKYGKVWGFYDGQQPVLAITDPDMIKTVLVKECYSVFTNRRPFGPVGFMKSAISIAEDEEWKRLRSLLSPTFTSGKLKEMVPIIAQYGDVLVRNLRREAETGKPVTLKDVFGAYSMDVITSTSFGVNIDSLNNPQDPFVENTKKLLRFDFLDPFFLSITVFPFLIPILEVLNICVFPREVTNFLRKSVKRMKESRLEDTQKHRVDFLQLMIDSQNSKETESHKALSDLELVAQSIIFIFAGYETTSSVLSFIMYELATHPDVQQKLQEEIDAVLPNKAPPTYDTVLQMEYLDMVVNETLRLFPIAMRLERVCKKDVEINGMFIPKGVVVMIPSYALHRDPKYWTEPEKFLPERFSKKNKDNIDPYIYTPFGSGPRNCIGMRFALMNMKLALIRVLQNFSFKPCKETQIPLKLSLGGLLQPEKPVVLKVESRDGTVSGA
Prolyl hydroxylase EGLN3, sequence (Q9H6Z9 whole entry): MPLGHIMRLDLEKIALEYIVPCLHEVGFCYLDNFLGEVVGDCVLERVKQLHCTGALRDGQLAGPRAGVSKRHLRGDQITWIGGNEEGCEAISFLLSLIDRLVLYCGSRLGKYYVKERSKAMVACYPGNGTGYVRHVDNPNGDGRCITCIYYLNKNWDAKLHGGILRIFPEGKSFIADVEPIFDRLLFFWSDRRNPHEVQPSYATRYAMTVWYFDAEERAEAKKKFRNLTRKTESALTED
Prolyl hydroxylase EGLN2, sequence (Q96KS0 whole entry): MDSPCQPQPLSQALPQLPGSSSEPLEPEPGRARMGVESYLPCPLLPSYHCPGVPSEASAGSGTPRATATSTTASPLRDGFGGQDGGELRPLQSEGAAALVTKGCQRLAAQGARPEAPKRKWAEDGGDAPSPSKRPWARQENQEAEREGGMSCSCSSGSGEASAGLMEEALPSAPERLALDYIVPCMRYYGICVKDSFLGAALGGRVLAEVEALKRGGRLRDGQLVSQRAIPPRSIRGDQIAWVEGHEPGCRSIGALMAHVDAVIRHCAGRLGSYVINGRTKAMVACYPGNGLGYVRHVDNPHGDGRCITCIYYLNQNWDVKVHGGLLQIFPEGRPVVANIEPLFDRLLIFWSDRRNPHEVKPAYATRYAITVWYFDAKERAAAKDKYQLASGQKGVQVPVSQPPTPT
Cytochrome P450 2C19, sequence (P33261 whole entry): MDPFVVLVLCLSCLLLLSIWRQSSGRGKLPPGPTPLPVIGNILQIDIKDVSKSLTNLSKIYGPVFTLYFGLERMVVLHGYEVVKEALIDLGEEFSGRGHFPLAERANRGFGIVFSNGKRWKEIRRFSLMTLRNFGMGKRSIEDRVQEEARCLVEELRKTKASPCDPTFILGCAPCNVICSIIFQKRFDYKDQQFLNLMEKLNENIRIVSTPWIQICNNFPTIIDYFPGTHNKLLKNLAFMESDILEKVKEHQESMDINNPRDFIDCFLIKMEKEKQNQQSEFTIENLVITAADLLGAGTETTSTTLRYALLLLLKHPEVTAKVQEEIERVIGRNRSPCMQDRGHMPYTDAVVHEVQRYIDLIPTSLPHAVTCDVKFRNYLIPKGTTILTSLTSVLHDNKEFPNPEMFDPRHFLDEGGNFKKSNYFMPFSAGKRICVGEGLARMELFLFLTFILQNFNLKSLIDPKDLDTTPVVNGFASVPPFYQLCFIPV

- Vd [1]: 0.12 L/kg
- metabolised at 1 h, 10 µM [2]: 34%
- clearance [3]: 0.2 mL/min/kg
- IC50 (Cytochrome P450 2C19): > 60 µM
- Drug metabolism [4]: Metabolite_Detected
- Drug recovery [5]: < 10%
- Cmax [6]: 6.8 µM
- Cmax [7]: 17 µM
- IC50 (Prolyl hydroxylase EGLN2): 0.001 µM
- clearance [9]: 0.13 mL/min/kg
- IC50 [10]: 18 µM
- fraction unbound [11]: 0.01
- Vd [12]: 0.16 L/kg
- IC50 (Cytochrome P450 2B6): > 60 µM
- bioavailability [13]: 52%
- Vd [14]: 0.1 L/kg
- IC50 (Prolyl hydroxylase EGLN3): 0.014 µM
- bioavailability [15]: 6.3%
- IC50 (Cytochrome P450 3A4): > 60 µM
- fraction unbound [16]: 0.006
- metabolised at 1 h, 10 µM [19]: < 10%
- half-life [21]: 10 h
- metabolised at 1 h, 10 µM [22]: < 10%
- Drug recovery [23]: 39%
- half-life [24]: 19 h
Structure (SMILES): COc1ccc(C(NC(=O)c2cnc(-c3cccnn3)nc2O)c2ccc(OC)cc2)cc1
- Activity [8]: 1 g/dL
- Activity [17]: 6200 pg/mL
- Activity [18]: 7.6 g/dL
- Activity [20]: 18000 pg/mL
